# Test results taken from publication PMC5648736 (Clinical Pharmacokinetics, 2017).
# Where two headings read alike, the source gives them in different places. Marks after values point to notes of the source that are not given here.
# Legend:
# [1] = format: in vivo, human; details: for AUC∞ estimated ratio (95% CI): unadjusted ANCOVA; for C max estimated ratio (90% CI): unadjusted; for t ½: geometric mean (CV%)
# [2] = Safety and tolerability of single dose semaglutide 0.5 mg; format: in vivo, human; details: single SC 0.5 mg
# Method in brief: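 Single 0.5 mg subcutaneous injection into the thigh by pen. ESRD subjects were dosed 1–24 h after haemodialysis, with no dialysis for 48 h after. Monitoring covered AEs, physical exam, ECG, vital signs, plasma glucose and clinical labs (biochemistry, haematology, urinalysis). TEAEs counted from dosing day to follow-up +14 days (~5 weeks). Hypoglycaemia: major = unable to self-treat; minor = self-treated with glucose <3.1 mmol/L. Descriptive statistics.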
# [3] = Safety of initial single dose semaglutide 10 µg/kg; format: in vivo, human
# Method in brief: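 Initial cohort received a single weight-based dose, with ESRD subjects dosed 1–24 h after haemodialysis. Safety was judged from reported AEs, serious AEs, and gastrointestinal frequency and severity. Hypoglycaemia was classed as major, minor or symptoms-only by ability to self-treat and a 3.1 mmol/L plasma glucose cut-off. This cohort was evaluated for safety only and excluded from pharmacokinetic analysis.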
# [4] = cited from earlier work
# [5] = ESRD vs normal, adjusted for age, sex, log(weight), single SC 0.5 mg
# [6] = mild RI vs normal, adjusted for age, sex, log(weight), single SC 0.5 mg
# [7] = moderate RI vs normal, adjusted for age, sex, log(weight), single SC 0.5 mg
# [8] = severe RI vs normal, adjusted for age, sex, log(weight), single SC 0.5 mg
# [9] = single dose 10 µg/kg, six subjects
structure (smiles),measurement,setting,value
"CC[C@H](C)[C@H](NC(=O)[C@H](Cc1ccccc1)NC(=O)[C@H](CCC(=O)O)NC(=O)[C@H](CCCCNC(=O)COCCOCCNC(=O)COCCOCCNC(=O)CC[C@H](NC(=O)CCCCCCCCCCCCCCCCC(=O)O)C(=O)O)NC(=O)[C@H](C)NC(=O)[C@H](C)NC(=O)[C@H](CCC(N)=O)NC(=O)CNC(=O)[C@H](CCC(=O)O)NC(=O)[C@H](CC(C)C)NC(=O)[C@H](Cc1ccc(O)cc1)NC(=O)[C@H](CO)NC(=O)[C@H](CO)NC(=O)[C@@H](NC(=O)[C@H](CC(=O)O)NC(=O)[C@H](CO)NC(=O)[C@@H](NC(=O)[C@H](Cc1ccccc1)NC(=O)[C@@H](NC(=O)CNC(=O)[C@H](CCC(=O)O)NC(=O)C(C)(C)NC(=O)[C@@H](N)Cc1cnc[nH]1)[C@@H](C)O)[C@@H](C)O)C(C)C)C(=O)N[C@@H](C)C(=O)N[C@@H](Cc1c[nH]c2ccccc12)C(=O)N[C@@H](CC(C)C)C(=O)N[C@H](C(=O)N[C@@H](CCCNC(=N)N)C(=O)NCC(=O)N[C@@H](CCCNC(=N)N)C(=O)NCC(=O)O)C(C)C [semaglutide, Semaglutide]","AUC48 ratio (ESRD group/normal renal function group), adjusted","[1]; 0–48 h, without hemodialysis, adjusted for age, sex, body weight, (90% CI)",0.81
same,"AUC48–96 ratio (ESRD group/normal renal function group), adjusted","[1]; 48–96 h, with hemodialysis, adjusted for age, sex, body weight, (90% CI)",0.93
same,effect of hemodialysis on pharmacokinetics,"[1]; ESRD group, AUC48 vs AUC48–96 ratios",hemodialysis did not appear to affect the pharmacokinetics
same,AUC∞ estimated ratio (95% CI),"[1]; ESRD vs normal renal function, single SC 0.5 mg",0.99 (0.82–1.19)
same,"AUC∞ estimated ratio (95% CI), adjusted analysis",[1]; [5],1.10 (0.94–1.28)
same,"C max estimated ratio (90% CI), adjusted analysis",[1]; [5],0.82 (0.66–1.01)
same,C max estimated ratio (90% CI),"[1]; ESRD vs normal, single SC 0.5 mg",0.72 (0.57–0.91)
same,t ½,"[1]; ESRD, single SC 0.5 mg, n=9",243 (19)^b h
same,C max lower in subjects with RI than in subjects with normal renal function,"[1]; all RI groups, adjusted for age, sex, log(weight), single SC 0.5 mg",10–20%
same,AUC∞ estimated ratio (95% CI),"[1]; mild RI vs normal renal function, single SC 0.5 mg",1.01 (0.83–1.21)
same,"AUC∞ estimated ratio (95% CI), adjusted analysis",[1]; [6],0.99 (0.85–1.16)
same,"C max estimated ratio (90% CI), adjusted analysis",[1]; [6],0.90 (0.73–1.11)
same,C max estimated ratio (90% CI),"[1]; mild RI vs normal, single SC 0.5 mg",0.95 (0.76–1.20)
same,t ½,"[1]; mild RI, single SC 0.5 mg, n=9",169 (14)^b h
same,mean C max across the other groups,"[1]; mild, moderate and severe RI groups, single SC 0.5 mg",9.0 to 9.8 nM
same,AUC∞ estimated ratio (95% CI),"[1]; moderate RI vs normal renal function, single SC 0.5 mg",1.15 (0.96–1.38)
same,"AUC∞ estimated ratio (95% CI), adjusted analysis",[1]; [7],1.07 (0.91–1.27)
same,"C max estimated ratio (90% CI), adjusted analysis",[1]; [7],0.79 (0.64–0.99)
same,C max estimated ratio (90% CI),"[1]; moderate RI vs normal, single SC 0.5 mg",0.88 (0.70–1.10)
same,t ½,"[1]; moderate RI, single SC 0.5 mg, n=10",201 (14)^c h
same,t max range across the groups,"[1]; range of group medians, single SC 0.5 mg",24 to 51 h
same,AUC∞ estimated ratio (95% CI),"[1]; severe RI vs normal renal function, single SC 0.5 mg",1.22 (1.02–1.47)
same,"AUC∞ estimated ratio (95% CI), adjusted analysis",[1]; [8],1.13 (0.97–1.32)
same,"C max estimated ratio (90% CI), adjusted analysis",[1]; [8],0.86 (0.70–1.06)
same,C max estimated ratio (90% CI),"[1]; severe RI vs normal, single SC 0.5 mg",0.95 (0.75–1.19)
same,increase in exposure,"[1]; subjects with CLCR 10 mL/min versus CLCR 90 mL/min, from slope −0.06",14%
same,"vital signs, electrocardiogram, physical examinations, clinical laboratory assessments",[2]; all groups,No clinically significant values or appreciable changes
same,serious or severe TEAEs,"[2]; all groups, n=56",none were serious or severe
same,minor hypoglycemia,[2]; moderate RI and ESRD groups,one subject with moderate RI and one with ESRD experienced minor hypoglycemia
same,symptoms-only hypoglycemia,[2]; moderate RI group,two subjects in the moderate RI group experienced symptoms-only hypoglycemia
same,major hypoglycemic events,[2]; one subject with severe RI without type 2 diabetes,two major hypoglycemic events
same,tolerability as starting dose,"[3]; single dose 10 µg/kg (0.7–1.2 mg), six subjects (three severe RI, three ESRD)",not considered a tolerable starting dose
same,minor or symptoms-only hypoglycemia,[3]; [9],three experienced minor or symptoms-only hypoglycemia
same,significant nausea and/or vomiting,[3]; [9],five experienced significant nausea and/or vomiting
same,t ½ in humans,[4],approximately 1 week
